The record followed here is ChEMBL document CHEMBL3244036, “Inhibition of beef-brain and dog-heart (Na+ + k+) activated adenosine triphosphatase by carbon-3 branched cardenolides” (J Med Chem, 1978).

Experiment [1] is filed under the species Bos taurus. Description: Inhibition of beef-brain Na(+)/K(+) ATPase assessed as oxidation of NADH using ATP substrate preincubated for 5 mins. Summed up:
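Microsomal enzyme from frozen, partially thawed beef brain. Pyruvate kinase/lactate dehydrogenase-coupled system with inhibitor (in water, or DMSO made up with water) preincubated 5 min before adding ATP. NADH oxidation followed photometrically. Final volume 2.95 mL. At least four roughly log-equidistant concentrations, each in duplicate or triplicate. IC50 from linear regression of % inhibition against log concentration.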

For experiment [2], the species on record is Canis lupus familiaris. Description: Inhibition of dog-heart microsomal Na(+)/K(+) ATPase using ATP substrate. In short, it runs like this:
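Microsomal enzyme from frozen dog heart in Tris-HCl pH 7.4 containing MgCl2, KCl and NaCl. Preincubated with inhibitor for 5 min, then pyruvate kinase, lactate dehydrogenase, phosphoenolpyruvate and NADH added. Reaction started with ATP; NADH oxidation read photometrically. At least four log-spaced concentrations, each in duplicate or triplicate. Linear regression of % inhibition against log concentration.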

The species named for experiment [3] is Bos taurus. Description: Inhibition of beef-brain Na(+)/K(+) ATPase assessed as oxidation of NADH using ATP substrate at 5 uM preincubated for 5 mins relative to digitoxigenin.

The structures appear in SMILES notation.

For `C=C[C@]1(O)CC[C@@]2(C)[C@H](CC[C@@H]3[C@@H]2CC[C@]2(C)[C@@H](C4=CC(=O)OC4)CC[C@]32O)C1`, the ID50 in experiment [1] turned out to be 0.31 µmol; in experiment [2], 0.092 µmol. Further, the fold change (FC) in experiment [3] worked out at 100.
In the case of `C[C@]12CC[C@@](O)(C(O)CO)C[C@H]1CC[C@@H]1[C@@H]2CC[C@]2(C)[C@@H](C3=CC(=O)OC3)CC[C@]12O` (some centres not stated), the ID50 in experiment [1] worked out at 15.4 µmol; in experiment [2] it was 7.8 µmol. Also, in experiment [3], the fold change (FC) is 100.
The corresponding values for `C[C@]12CC[C@@]3(CO3)C[C@H]1CC[C@@H]1[C@@H]2CC[C@]2(C)[C@@H](C3=CC(=O)OC3)CC[C@]12O` are 0.71 µmol, 0.275 µmol and 100.
On the same counts, the results for `C[C@]12CC[C@@](O)(c3ccccc3)C[C@H]1CC[C@@H]1[C@@H]2CC[C@]2(C)[C@@H](C3=CC(=O)OC3)CC[C@]12O` are 2.11 µmol, 0.6 µmol and 100.
On the same counts, the results for `C[C@]12CC[C@@](O)(CC3CO3)C[C@H]1CC[C@@H]1[C@@H]2CC[C@]2(C)[C@@H](C3=CC(=O)OC3)CC[C@]12O` (some centres not stated) are 3.65 µmol, 1.69 µmol and 100.
For the compound `C[C@]12CC[C@H](O)C[C@H]1CC[C@@H]1[C@@H]2CC[C@]2(C)[C@@H](C3=CC(=O)OC3)CC[C@]12O`, the figures for the ID50 in experiment [1] and in experiment [2] were 0.096 µmol and 0.035 µmol, respectively.
Regarding `C=CC[C@@]1(O)CC[C@@]2(C)[C@H](CC[C@@H]3[C@@H]2CC[C@]2(C)[C@@H](C4=CC(=O)OC4)CC[C@]32O)C1`, the ID50 in experiment [1] stood at 5.81 µmol.
As for `C#C[C@]1(O)CC[C@@]2(C)[C@H](CC[C@@H]3[C@@H]2CC[C@]2(C)[C@@H](C4=CC(=O)OC4)CC[C@]32O)C1`, the ID50 in experiment [1] came out at 0.25 µmol; in experiment [2], 0.12 µmol. Moreover, the fold change (FC) in experiment [3] amounted to 100.
In the case of `CC[C@@]1(O)CC[C@@]2(C)[C@H](CC[C@@H]3[C@@H]2CC[C@]2(C)[C@@H](C4=CC(=O)OC4)CC[C@]32O)C1`, the ID50 in experiment [1] amounted to 6.4 µmol.
Consider `C[C@]12CC[C@@](O)(C3CO3)C[C@H]1CC[C@@H]1[C@@H]2CC[C@]2(C)[C@@H](C3=CC(=O)OC3)CC[C@]12O` (some centres not stated), for which the results for the ID50 in experiment [1] and in experiment [2] were 2.03 µmol and 1.1 µmol, respectively. Also, the fold change (FC) in experiment [3] worked out at 100.
For `C#C[C@@]1(O)CC[C@@]2(C)[C@H](CC[C@@H]3[C@@H]2CC[C@]2(C)[C@@H](C4=CC(=O)OC4)CC[C@]32O)C1`, the ID50 in experiment [1] was 2.11 µmol.
For `C[C@]12CC[C@](O)(CC(O)CO)C[C@H]1CC[C@@H]1[C@@H]2CC[C@]2(C)[C@@H](C3=CC(=O)OC3)CC[C@]12O` (some centres not stated), the ID50 in experiment [1] came to 2.34 µmol.
On the same count and under the same terms, the result for `C[C@]12CC[C@@H](O)C[C@H]1CC[C@@H]1[C@@H]2CC[C@]2(C)[C@@H](C3=CC(=O)OC3)CC[C@]12O` reads 1.17 µmol; that for `C[C@]12CC[C@](O)(C(O)CO)C[C@H]1CC[C@@H]1[C@@H]2CC[C@]2(C)[C@@H](C3=CC(=O)OC3)CC[C@]12O` (some centres not stated), 1.7 µmol.
Turning to `C[C@]12CC[C@@](O)(CC(O)CO)C[C@H]1CC[C@@H]1[C@@H]2CC[C@]2(C)[C@@H](C3=CC(=O)OC3)CC[C@]12O` (some centres not stated), the ID50 amounted to 7.66 µmol in experiment [1] and 4.44 µmol in experiment [2]. Further, the fold change (FC) in experiment [3] is 100.
On to `C[C@]12CC[C@](O)(C3CO3)C[C@H]1CC[C@@H]1[C@@H]2CC[C@]2(C)[C@@H](C3=CC(=O)OC3)CC[C@]12O` (some centres not stated), for which the ID50 in experiment [1] stood at 3.17 µmol.
Regarding `CC[C@]1(O)CC[C@@]2(C)[C@H](CC[C@@H]3[C@@H]2CC[C@]2(C)[C@@H](C4=CC(=O)OC4)CC[C@]32O)C1`, the ID50 is 2.15 µmol in experiment [1] and 0.73 µmol in experiment [2]. The fold change (FC) in experiment [3] is 100.
On the same counts, the results for `C[C@]1(O)CC[C@@]2(C)[C@H](CC[C@@H]3[C@@H]2CC[C@]2(C)[C@@H](C4=CC(=O)OC4)CC[C@]32O)C1` are 0.92 µmol, 0.32 µmol and 100.
As for `C[C@]12CC[C@]3(CO3)C[C@H]1CC[C@@H]1[C@@H]2CC[C@]2(C)[C@@H](C3=CC(=O)OC3)CC[C@]12O`, the ID50 in experiment [1] turned out to be 0.74 µmol.
As for `C=CC[C@]1(O)CC[C@@]2(C)[C@H](CC[C@@H]3[C@@H]2CC[C@]2(C)[C@@H](C4=CC(=O)OC4)CC[C@]32O)C1`, the values for the ID50 in experiment [1] and in experiment [2] were 1.25 µmol and 0.55 µmol, respectively. For the same compound, in experiment [3], the fold change (FC) is 100.
Consider `C[C@@]1(O)CC[C@@]2(C)[C@H](CC[C@@H]3[C@@H]2CC[C@]2(C)[C@@H](C4=CC(=O)OC4)CC[C@]32O)C1`, for which the ID50 in experiment [1] was found to be 11.4 µmol.
Same read-out and setting: the result for `C[C@]12CC[C@](O)(CC3CO3)C[C@H]1CC[C@@H]1[C@@H]2CC[C@]2(C)[C@@H](C3=CC(=O)OC3)CC[C@]12O` (some centres not stated) reads 4.06 µmol; that for `C[C@]12CC[C@](O)(c3ccccc3)C[C@H]1CC[C@@H]1[C@@H]2CC[C@]2(C)[C@@H](C3=CC(=O)OC3)CC[C@]12O`, 5.81 µmol.
As to `C=C[C@@]1(O)CC[C@@]2(C)[C@H](CC[C@@H]3[C@@H]2CC[C@]2(C)[C@@H](C4=CC(=O)OC4)CC[C@]32O)C1`, in experiment [1], the ID50 was found to be 6.68 µmol.
